Holding throughout (format): protein-complex assay
Test [1] has as its target T1, Integrin alpha-IIb/beta-3 (Homo sapiens, UniProt P05106+P08514). Kind of test: Inhibition of Fibrinogen receptor. In short, it runs like this: (§1)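 Solid-phase ELISA: human fibrinogen (10 µg/mL) coated, BSA-blocked; samples plus purified human platelet GPIIbIIIa (40 µg/mL) incubated 1 h at room temperature. Bound receptor detected with anti-GPIIbIIIa antibody AP3 (1 µg/mL, 1 h), then goat anti-mouse HRP (1 h); OPD/H2O2 at pH 5, stopped with H2SO4, absorbance 492-405 nm. IC50 from four-parameter fit; n ≥ 3.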

Test [2] addresses T1, Integrin alpha-IIb/beta-3. The test can be described thus: Inhibition of Fibrinogen binding to Fibrinogen receptor. In short, it runs like this:
as §1

In test [3] the target is T1, Integrin alpha-IIb/beta-3. Kind of test: The compound was tested for the inhibition of fibrinogen receptor. In short, it runs like this:
as §1

*1 amine or outer side, *2 acyl side, *3 side chain or, on linkers, in order; H or OH if unused. Where a SMILES comes first, the peptide text is derived from it. Bridges are numbered along the chain shown (N, C = ends). [ ]: non-standard residue; d: D form. Cys(O)(CH2CO) = O=C([C@H](C[S+]([O-])CC(=O)[*:3])N[*:1])[*:2]

Here are results for 13 compounds from ChEMBL document CHEMBL1126061, “Cyclic RGD peptide analogues as antiplatelet antithrombotics” (J Med Chem, 1992).

T1 sequence (P05106 27-788 limits assumed): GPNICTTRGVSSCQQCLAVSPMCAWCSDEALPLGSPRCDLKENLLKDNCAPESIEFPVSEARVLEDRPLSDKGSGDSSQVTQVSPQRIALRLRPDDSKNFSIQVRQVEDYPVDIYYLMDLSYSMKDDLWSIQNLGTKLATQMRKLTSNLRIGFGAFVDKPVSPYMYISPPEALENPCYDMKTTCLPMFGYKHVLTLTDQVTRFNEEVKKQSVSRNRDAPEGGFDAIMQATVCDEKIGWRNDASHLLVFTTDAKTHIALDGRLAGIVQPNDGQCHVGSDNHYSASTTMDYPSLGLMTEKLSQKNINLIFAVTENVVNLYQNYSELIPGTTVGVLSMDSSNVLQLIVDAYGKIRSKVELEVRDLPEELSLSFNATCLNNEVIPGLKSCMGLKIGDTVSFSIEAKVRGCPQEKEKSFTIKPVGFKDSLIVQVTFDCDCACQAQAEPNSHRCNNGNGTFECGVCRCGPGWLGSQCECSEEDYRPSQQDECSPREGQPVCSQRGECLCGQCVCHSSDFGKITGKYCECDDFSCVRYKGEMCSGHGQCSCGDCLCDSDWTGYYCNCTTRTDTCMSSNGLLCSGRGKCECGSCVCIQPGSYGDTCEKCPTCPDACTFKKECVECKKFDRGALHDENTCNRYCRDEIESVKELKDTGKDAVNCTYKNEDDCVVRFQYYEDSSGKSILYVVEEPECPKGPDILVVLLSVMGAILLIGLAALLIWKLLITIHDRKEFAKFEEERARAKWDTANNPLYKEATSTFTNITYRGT
T1 sequence (P08514 32-887 limits assumed): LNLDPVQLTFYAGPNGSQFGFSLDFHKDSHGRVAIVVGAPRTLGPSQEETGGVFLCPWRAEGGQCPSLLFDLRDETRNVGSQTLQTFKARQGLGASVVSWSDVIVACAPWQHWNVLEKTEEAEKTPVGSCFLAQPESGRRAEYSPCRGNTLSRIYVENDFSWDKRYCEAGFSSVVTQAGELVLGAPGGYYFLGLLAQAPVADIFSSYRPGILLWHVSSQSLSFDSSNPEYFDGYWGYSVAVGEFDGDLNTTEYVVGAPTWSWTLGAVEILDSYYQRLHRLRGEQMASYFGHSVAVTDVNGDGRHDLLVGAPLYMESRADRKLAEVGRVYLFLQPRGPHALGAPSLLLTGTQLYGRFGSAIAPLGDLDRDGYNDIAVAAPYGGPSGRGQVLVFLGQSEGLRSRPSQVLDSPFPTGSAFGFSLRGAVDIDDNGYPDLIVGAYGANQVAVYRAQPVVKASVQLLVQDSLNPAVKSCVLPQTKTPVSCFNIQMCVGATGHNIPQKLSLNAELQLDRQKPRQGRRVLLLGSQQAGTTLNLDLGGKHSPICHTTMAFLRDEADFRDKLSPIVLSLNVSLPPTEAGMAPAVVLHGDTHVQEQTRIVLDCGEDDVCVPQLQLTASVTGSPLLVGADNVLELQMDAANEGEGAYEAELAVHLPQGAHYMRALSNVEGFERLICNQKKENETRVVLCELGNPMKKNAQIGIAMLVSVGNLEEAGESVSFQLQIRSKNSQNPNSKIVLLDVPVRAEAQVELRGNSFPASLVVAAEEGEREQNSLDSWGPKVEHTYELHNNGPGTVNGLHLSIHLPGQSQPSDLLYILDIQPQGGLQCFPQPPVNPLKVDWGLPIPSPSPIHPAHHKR
T1 sequence (P08514 891-1039 limits assumed): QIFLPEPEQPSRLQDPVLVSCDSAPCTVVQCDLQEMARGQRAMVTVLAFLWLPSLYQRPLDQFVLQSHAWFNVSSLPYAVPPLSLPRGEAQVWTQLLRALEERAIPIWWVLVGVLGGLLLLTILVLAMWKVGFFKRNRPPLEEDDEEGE

In general, IC50 refers to the concentration needed to halve the response being measured. On to `N=C(N)NCCC[C@H](N)C(=O)NCC(=O)N[C@@H](CC(=O)O)C(=O)N[C@@H](Cc1ccccc1)C(=O)O` (H-RGDF-OH), for which, in test [1], half-maximal inhibition (IC50) was put at 31 nM.

`CC(C)[C@@H]1NC(=O)C[S+]([O-])C[C@@H](C(=O)O)NC(=O)[C@H](CC(=O)O)NC(=O)CNC(=O)[C@H](CCCNC(=N)N)NC1=O` (some centres undefined) (VRGD[Cys(O)(CH2CO)]-OH; lactam N-5): the IC50 was determined as 4.5 nM in test [2] and 2.9 nM in test [3].

Regarding `N=C(N)NCCC[C@@H]1NC(=O)[C@H](CCCCN)NC(=O)C[S+]([O-])C[C@@H](C(=O)O)NC(=O)[C@H](CC(=O)O)NC(=O)CNC1=O` (some centres undefined) (KRGD[Cys(O)(CH2CO)]-OH; lactam N-5), the half-maximal inhibitory concentration (IC50) in test [2] turned out to be 14 nM; in test [3] it was 2.6 nM.

`N=C(N)NCCC[C@@H]1NC(=O)[C@H](Cc2ccccc2)NC(=O)C[S+]([O-])C[C@@H](C(=O)O)NC(=O)[C@H](CC(=O)O)NC(=O)CNC1=O` (some centres undefined): the IC50 in test [2] turned out to be 16 nM; in test [3], 6.6 nM.

With `CC(C)C[C@@H]1NC(=O)C[S+]([O-])C[C@@H](C(=O)O)NC(=O)[C@H](CC(=O)O)NC(=O)CNC(=O)[C@H](CCCN=C(N)N)NC1=O` (some centres undefined) (LRGD[Cys(O)(CH2CO)]-OH; lactam N-5), the values for the IC50 in test [2] and in test [3] were 25 nM and 3.9 nM, respectively.

Consider `N=C(N)NCCC[C@@H]1NC(=O)[C@H](CO)NC(=O)C[S+]([O-])C[C@@H](C(=O)O)NC(=O)[C@H](CC(=O)O)NC(=O)CNC1=O` (some centres undefined) (SRGD[Cys(O)(CH2CO)]-OH; lactam N-5), for which the IC50 in test [2] was determined as 50 nM; in test [3], 8 nM.

As for `N=C(N)NCCC[C@@H]1NC(=O)[C@@H](Cc2ccccc2)NC(=O)C[S+]([O-])C[C@@H](C(=O)O)NC(=O)[C@H](CC(=O)O)NC(=O)CNC1=O` (some centres undefined), the IC50 in test [2] stood at 33 nM; in test [3], 5.6 nM.

In turn, `CC(C)(C)C[C@@H]1NC(=O)CSC[C@@H](C(=O)O)NC(=O)[C@H](CC(=O)O)NC(=O)CNC(=O)[C@H](CCCNC(=N)N)NC1=O` yielded an IC50 in test [3] of 3.6 nM.

In test [3], `N=C(N)NCCC[C@@H]1NC(=O)CNC(=O)C(c2ccc3ccccc3c2)SC[C@@H](C(=O)O)NC(=O)[C@H](CC(=O)O)NC(=O)CNC1=O` (stereo in doubt; 21B) displayed a half-inhibitory concentration (IC50) of 2.8 nM.

In test [3], `CC(=O)NCC(=O)N[C@@H](CCCNC(=N)N)C(=O)NCC(=O)N[C@@H](CC(=O)O)C(=O)N[C@H](C(=O)O)C(C)C` (Ac-GRGDV-OH) had an IC50 of 12 nM.

Regarding `N=C(N)NCCC[C@@H]1NC(=O)[C@@H](Cc2ccc(O)cc2)NC(=O)C[S+]([O-])C[C@@H](C(=O)O)NC(=O)[C@H](CC(=O)O)NC(=O)CNC1=O` (stereo in doubt; 69B), the concentration for half-maximal inhibition (IC50) in test [3] is 40 nM.

Compound `N=C(N)NCCC[C@@H]1NC(=O)[C@@H](CC(=O)O)NC(=O)CSC[C@@H](C(=O)O)NC(=O)[C@H](CC(=O)O)NC(=O)CNC1=O` yielded a concentration for half-maximal inhibition (IC50) in test [3] of 500 nM.

For `N=C(N)NCCC[C@@H]1NC(=O)CNC(=O)C(c2cccc(C(F)(F)F)c2)SC[C@@H](C(=O)O)NC(=O)[C@H](CC(=O)O)NC(=O)CNC1=O` (stereo in doubt; 24B), the concentration for half-maximal inhibition (IC50) in test [3] amounted to 5.7 nM.
